# Assay results from ChEMBL document CHEMBL1275591, “Cellular pharmacodynamics of the novel biaryloxazolidinone radezolid: studies with infected phagocytic and nonphagocytic cells, using Staphylococcus aureus, Staphylococcus epidermidis, Listeria monocytogenes, and Legionella pneumophila” (Antimicrob Agents Chemother, 2010).
# Legend:
# Staphylococcus aureus [1] = assay: Antimicrobial activity against linezolid resistant methicillin-susceptible Staphylococcus aureus SA040L after 24 hrs; assay type: functional
# Staphylococcus aureus [2] = assay: Antimicrobial activity against hospital acquired methicillin-resistant Staphylococcus aureus ATCC 33591 after 24 hrs; assay type: functional; details: ATCC 33591, 24 h
# Staphylococcus aureus [3] = assay: Antimicrobial activity against Linezolid resistant hospital acquired methicillin-resistant Staphylococcus aureus SA238L after 24 hrs; assay type: functional
# Staphylococcus aureus [4] = assay: Antimicrobial activity against hospital acquired methicillin-resistant, vancomycin resistant Staphylococcus aureus VRS1 after 24 hrs; assay type: functional; details: VRS1, 24 h
# Staphylococcus aureus [5] = assay: Antimicrobial activity against hospital acquired methicillin-resistant, vancomycin resistant Staphylococcus aureus VRS2 after 24 hrs; assay type: functional; details: VRS2, 24 h
# [6] = system: Staphylococcus epidermidis; assay: Antimicrobial activity against Staphylococcus epidermidis SA362 after 24 hrs; assay type: functional; details: SA362, 24 h
# Listeria monocytogenes [7] = assay: Antimicrobial activity against Listeria monocytogenes EGD after 24 hrs; assay type: functional
# Legionella pneumophila [8] = assay: Antimicrobial activity against Legionella pneumophila ATCC 33153 after 48 hrs; assay type: functional; details: ATCC 33153, 48 h
# Staphylococcus aureus [9] = assay: Antimicrobial activity against Staphylococcus aureus infected in THP1 cells after 24 hrs; assay type: functional, organism-based; details: THP-1, 24 h
# Method in brief: (§1)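 Bacteria were phagocytosed by human THP-1 macrophage-like cells, then exposed to a range of drug concentrations for a fixed time: 24 h for S. aureus, S. epidermidis and L. monocytogenes, 48 h for L. pneumophila. Change in CFU versus the initial inoculum was fitted with a sigmoidal curve to give Emin, Emax (relative maximal efficacy), EC50 and static concentration (Cs).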
# [10] = system: Staphylococcus epidermidis; assay: Antimicrobial activity against Staphylococcus epidermidis infected in THP1 cells after 24 hrs; assay type: functional, organism-based; details: THP-1, 24 h; method in brief: as §1
# Listeria monocytogenes [11] = assay: Antimicrobial activity against Listeria monocytogenes infected in THP1 cells after 24 hrs; assay type: functional, organism-based; details: THP-1, 24 h; method in brief: as §1
# Legionella pneumophila [12] = assay: Antimicrobial activity against Legionella pneumophila ATCC 33153 infected in THP1 cells after 48hrs; assay type: functional, organism-based; details: ATCC 33153, THP-1, 48 h; method in brief: as §1
# Staphylococcus aureus [13] = assay: Bacteriostatic activity against Staphylococcus aureus infected in THP1 cells after 24 hrs; assay type: functional, THP-1; method in brief: as §1
# [14] = system: Staphylococcus epidermidis; assay: Bacteriostatic activity against Staphylococcus epidermidis infected in THP1 cells after 24 hrs; assay type: functional, THP-1; method in brief: as §1
# Listeria monocytogenes [15] = assay: Bacteriostatic activity against Listeria monocytogenes EGD infected in THP1 cells after 24 hrs; assay type: functional, THP-1; method in brief: as §1
# Legionella pneumophila [16] = assay: Bacteriostatic activity against Legionella pneumophila ATCC 33153 infected in THP1 cells after 48hrs; assay type: functional, THP-1; method in brief: as §1
# Staphylococcus aureus [17] = assay: Antimicrobial activity against linezolid-susceptible Staphylococcus aureus ATCC 25923 infected in THP1 cells assessed as log reduction in bacterial count after 24 hrs; assay type: functional, THP-1; method in brief: as §1
# Staphylococcus aureus [18] = assay: Antimicrobial activity against linezolid-susceptible Staphylococcus aureus ATCC 33591 infected in THP1 cells assessed as log reduction in bacterial count after 24 hrs; assay type: functional, THP-1; method in brief: as §1
# Staphylococcus aureus [19] = assay: Antimicrobial activity against linezolid-susceptible Staphylococcus aureus NRS384 infected in THP1 cells assessed as log reduction in bacterial count after 24 hrs; assay type: functional, THP-1; method in brief: as §1
# Staphylococcus aureus [20] = assay: Antimicrobial activity against linezolid-susceptible Staphylococcus aureus NRS18 infected in THP1 cells assessed as log reduction in bacterial count after 24 hrs; assay type: functional, THP-1; method in brief: as §1
# Staphylococcus aureus [21] = assay: Antimicrobial activity against linezolid-susceptible Staphylococcus aureus SA040 infected in THP1 cells assessed as log reduction in bacterial count after 24 hrs; assay type: functional, THP-1; method in brief: as §1
# Staphylococcus aureus [22] = assay: Antimicrobial activity against linezolid-susceptible Staphylococcus aureus SA238 infected in THP1 cells assessed as log reduction in bacterial count after 24 hrs; assay type: functional, THP-1; method in brief: as §1
# Staphylococcus aureus [23] = assay: Antimicrobial activity against linezolid-resistant Staphylococcus aureus SA040L infected in THP1 cells assessed as log reduction in bacterial count after 24 hrs; assay type: functional, THP-1; method in brief: as §1
# Staphylococcus aureus [24] = assay: Antimicrobial activity against linezolid-susceptible Staphylococcus aureus ATCC 25923 infected in THP1 cells after 24 hrs; assay type: functional, organism-based; details: ATCC 25923, THP-1, 24 h; method in brief: as §1
# Staphylococcus aureus [25] = assay: Antimicrobial activity against linezolid-susceptible Staphylococcus aureus ATCC 33591 infected in THP1 cells after 24 hrs; assay type: functional, organism-based; details: ATCC 33591, THP-1, 24 h; method in brief: as §1
# Staphylococcus aureus [26] = assay: Antimicrobial activity against linezolid-susceptible Staphylococcus aureus NRS384 infected in THP1 cells after 24 hrs; assay type: functional, organism-based; details: NRS384, THP-1, 24 h; method in brief: as §1
# Staphylococcus aureus [27] = assay: Antimicrobial activity against linezolid-susceptible Staphylococcus aureus NRS18 infected in THP1 cells after 24 hrs; assay type: functional, organism-based; details: NRS18, THP-1, 24 h; method in brief: as §1
# Staphylococcus aureus [28] = assay: Antimicrobial activity against linezolid-susceptible Staphylococcus aureus SA040 infected in THP1 cells after 24 hrs; assay type: functional, organism-based; details: SA040, THP-1, 24 h; method in brief: as §1
# Staphylococcus aureus [29] = assay: Antimicrobial activity against linezolid-susceptible Staphylococcus aureus SA238 infected in THP1 cells after 24 hrs; assay type: functional, organism-based; details: SA238, THP-1, 24 h; method in brief: as §1
# Staphylococcus aureus [30] = assay: Antimicrobial activity against linezolid-resistant Staphylococcus aureus SA040L infected in THP1 cells after 24 hrs; assay type: functional, organism-based; details: THP-1, 24 h; method in brief: as §1
# Staphylococcus aureus [31] = assay: Antimicrobial activity against linezolid-resistant Staphylococcus aureus SA238L infected in THP1 cells after 24 hrs; assay type: functional, organism-based; details: THP-1, 24 h; method in brief: as §1
# Staphylococcus aureus [32] = assay: Bacteriostatic activity against linezolid-susceptible Staphylococcus aureus ATCC 25923 infected in THP1 cells after 24 hrs; assay type: functional, THP-1
# Method in brief: (§2)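 Human THP-1 myelomonocytic (macrophage-like) cells infected with S. aureus, then exposed 24 h to a range of antibiotic concentrations. CFU change was measured against the initial inoculum. A sigmoidal dose-response curve was fitted to give Emin, Emax and EC50, and the apparent static concentration (Cs) was taken from the fit.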
# Staphylococcus aureus [33] = assay: Bacteriostatic activity against linezolid-susceptible Staphylococcus aureus ATCC 33591 infected in THP1 cells after 24 hrs; assay type: functional, THP-1; method in brief: as §2
# Staphylococcus aureus [34] = assay: Bacteriostatic activity against linezolid-susceptible Staphylococcus aureus NRS384 infected in THP1 cells after 24 hrs; assay type: functional, THP-1; method in brief: as §2
# Staphylococcus aureus [35] = assay: Bacteriostatic activity against linezolid-susceptible Staphylococcus aureus NRS18 infected in THP1 cells after 24 hrs; assay type: functional, THP-1; method in brief: as §2
# Staphylococcus aureus [36] = assay: Bacteriostatic activity against linezolid-susceptible Staphylococcus aureus SA040 infected in THP1 cells after 24 hrs; assay type: functional, THP-1; method in brief: as §2
# Staphylococcus aureus [37] = assay: Bacteriostatic activity against linezolid-susceptible Staphylococcus aureus SA238 infected in THP1 cells after 24 hrs; assay type: functional, THP-1; method in brief: as §2
# Staphylococcus aureus [38] = assay: Bacteriostatic activity against linezolid-resistant Staphylococcus aureus SA040L infected in THP1 cells after 24 hrs; assay type: functional, THP-1; method in brief: as §2
# Staphylococcus aureus [39] = assay: Bacteriostatic activity against linezolid-resistant Staphylococcus aureus SA238L infected in THP1 cells after 24 hrs; assay type: functional, THP-1; method in brief: as §2
# Staphylococcus aureus [40] = assay: Antimicrobial activity against linezolid-susceptible Staphylococcus aureus SA238 infected in THP1 cells at pH 7.4 after 24 hrs; assay type: functional, organism-based; details: SA238, THP-1, 24 h
# Staphylococcus aureus [41] = assay: Antimicrobial activity against linezolid-susceptible Staphylococcus aureus SA238 infected in THP-1 cells at pH 5.5 after 24 hrs; assay type: functional, organism-based; details: SA238, THP-1, 24 h
# Staphylococcus aureus [42] = assay: Bacteriostatic activity against linezolid-susceptible Staphylococcus aureus SA238 infected in THP1 cells at pH 7.4 after 24 hrs; assay type: functional, THP-1
# Staphylococcus aureus [43] = assay: Bacteriostatic activity against linezolid-susceptible Staphylococcus aureus SA238 infected in THP1 cells at pH 5.5 after 24 hrs; assay type: functional, THP-1
# Staphylococcus aureus [44] = assay: Antimicrobial activity against linezolid-susceptible Staphylococcus aureus SA238 after 24 hrs; assay type: functional, organism-based; details: SA238, 24 h
# Staphylococcus aureus [45] = assay: Bacteriostatic activity against linezolid-susceptible Staphylococcus aureus SA238 after 24 hrs; assay type: functional
# Method in brief: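 Extracellular concentration-response in Mueller-Hinton broth over 24 h. Change in CFU was fitted to a sigmoidal function, and the apparent static concentration (Cs) was derived from the fit.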
# Staphylococcus aureus [46] = assay: Antimicrobial activity against linezolid-resistant Staphylococcus aureus SA238L infected in THP1 cells assessed as log reduction in bacterial count after 24 hrs; assay type: functional, THP-1; method in brief: as §1
compound,measurement,setting,value
CC(=O)NC[C@H]1CN(c2ccc(N3CCOCC3)c(F)c2)C(=O)O1 [LINEZOLID],MIC,Staphylococcus aureus [1],16 µg/mL
same,MIC,Staphylococcus aureus [2],1 µg/mL
same,MIC,Staphylococcus aureus [3],16 µg/mL
same,MIC,Staphylococcus aureus [4],1 µg/mL
same,MIC,Staphylococcus aureus [5],1 µg/mL
same,MIC,[6],1 µg/mL
same,MIC,Listeria monocytogenes [7],1 µg/mL
same,MIC,Legionella pneumophila [8],4 µg/mL
same,EC50,Staphylococcus aureus [9],0.63 µg/mL
same,EC50,[10],2.99 µg/mL
same,EC50,Listeria monocytogenes [11],0.62 µg/mL
same,EC50,Legionella pneumophila [12],8.45 µg/mL
same,Activity,Staphylococcus aureus [13],4.27 mg/L
same,Activity,[14],0.49 mg/L
same,Activity,Listeria monocytogenes [15],5.47 mg/L
same,Activity,Legionella pneumophila [16],5.14 mg/L
same,log10cfu,Staphylococcus aureus [17],-0.37
same,log10cfu,Staphylococcus aureus [18],-0.39
same,log10cfu,Staphylococcus aureus [19],-0.41
same,log10cfu,Staphylococcus aureus [20],-0.69
same,log10cfu,Staphylococcus aureus [21],-0.91
same,log10cfu,Staphylococcus aureus [22],-0.42
same,log10cfu,Staphylococcus aureus [23],-0.69
same,EC50,Staphylococcus aureus [24],0.63 µg/mL
same,EC50,Staphylococcus aureus [25],0.47 µg/mL
same,EC50,Staphylococcus aureus [26],0.4 µg/mL
same,EC50,Staphylococcus aureus [27],0.84 µg/mL
same,EC50,Staphylococcus aureus [28],0.63 µg/mL
same,EC50,Staphylococcus aureus [29],0.7 µg/mL
same,EC50,Staphylococcus aureus [30],2.78 µg/mL
same,EC50,Staphylococcus aureus [31],0.29 µg/mL
same,Activity,Staphylococcus aureus [32],4.27 mg/L
same,Activity,Staphylococcus aureus [33],2.95 mg/L
same,Activity,Staphylococcus aureus [34],2.3 mg/L
same,Activity,Staphylococcus aureus [35],2.77 mg/L
same,Activity,Staphylococcus aureus [36],1.59 mg/L
same,Activity,Staphylococcus aureus [37],4.55 mg/L
same,Activity,Staphylococcus aureus [38],10.15 mg/L
same,Activity,Staphylococcus aureus [39],>100 mg/L
same,EC50,Staphylococcus aureus [40],0.35 µg/mL
same,EC50,Staphylococcus aureus [41],0.18 µg/mL
same,Activity,Staphylococcus aureus [42],2.26 mg/L
same,Activity,Staphylococcus aureus [43],1.09 mg/L
same,EC50,Staphylococcus aureus [44],0.7 µg/mL
same,Activity,Staphylococcus aureus [45],4.55 mg/L
same,log10cfu,Staphylococcus aureus [46],0.27
